Results on 3 compounds are retold here after ChEMBL document CHEMBL5712070, “Discovery of a chemical probe for the L3MBTL3 methyllysine reader domain” (Nat Chem Biol, 2013).

Data set [1] addresses T1, Lethal(3)malignant brain tumor-like protein 3 (Homo sapiens) (UniProt Q96JM7).
T1 sequence (whole entry): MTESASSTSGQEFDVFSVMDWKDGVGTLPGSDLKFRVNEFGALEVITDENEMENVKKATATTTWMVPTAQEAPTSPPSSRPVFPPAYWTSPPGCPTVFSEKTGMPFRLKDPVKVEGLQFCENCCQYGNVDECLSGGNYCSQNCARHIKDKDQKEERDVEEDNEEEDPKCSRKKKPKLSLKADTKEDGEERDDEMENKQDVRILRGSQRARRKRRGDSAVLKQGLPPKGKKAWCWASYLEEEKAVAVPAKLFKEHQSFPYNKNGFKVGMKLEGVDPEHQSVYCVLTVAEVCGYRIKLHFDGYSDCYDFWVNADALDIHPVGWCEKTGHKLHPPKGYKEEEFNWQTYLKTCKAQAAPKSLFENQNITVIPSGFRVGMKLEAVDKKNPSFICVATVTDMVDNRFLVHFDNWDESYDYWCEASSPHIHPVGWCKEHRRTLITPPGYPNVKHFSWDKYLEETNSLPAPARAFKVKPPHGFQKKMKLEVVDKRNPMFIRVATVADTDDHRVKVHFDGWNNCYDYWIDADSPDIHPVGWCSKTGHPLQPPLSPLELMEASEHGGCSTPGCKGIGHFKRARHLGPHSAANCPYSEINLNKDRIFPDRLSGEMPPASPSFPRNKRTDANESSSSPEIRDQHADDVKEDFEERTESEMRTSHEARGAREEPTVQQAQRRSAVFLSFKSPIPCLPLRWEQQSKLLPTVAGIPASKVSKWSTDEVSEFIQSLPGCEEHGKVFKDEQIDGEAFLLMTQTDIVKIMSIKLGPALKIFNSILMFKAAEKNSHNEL
Kind of data set: Inhibition of GFP-3MBT tagged L3MBTL3 (unknown origin) expressed in HEK293 cells assessed as disruption of foci formation at 100 uM by immunofluorescence assay. It is filed as cell-based. Summed up:
(§1)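 HEK293 cells seeded on coverslips, transfected 16–24 h after seeding with GFP-3MBT or GFP-FLMBT for 48 h; compounds at indicated concentrations for at least 24 h; Hoechst 33342 stain before spinning-disk confocal imaging; foci quantified by % GFP intensity function.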

The target in data set [2] is T2, Lethal(3)malignant brain tumor-like protein 3 (Homo sapiens, UniProt Q96JM7).
T2 sequence (Q96JM7 whole entry): T1 sequence (whole entry)
Kind of data set: Binding affinity to GFP-3MBT tagged L3MBTL3 (unknown origin) assessed as diffusion coefficient at 1 uM (reference value: 0.1272 um2/s).

Data set [3] concerns the target T1, Lethal(3)malignant brain tumor-like protein 3 (Homo sapiens). Kind of data set: Inhibition of GFP-3MBT tagged L3MBTL3 (unknown origin) expressed in HEK293 cells assessed as reduction in recovery of fluorescence intensity up to 0.1 mM measured up to 60 secs by FRAP assay. To be noted: time <= 60.0 sec. It counts as cell-based. Summed up: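 FRAP: HEK293 cells transfected with GFP-3MBT; inhibitor treatment 3–6 h; 488 nm laser bleaching then image acquisition every 2 s on laser scanning confocal microscope. Recovery fitted exponentially from 8–10 nuclei per condition; water as control; experiment repeated 3 independent times.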

Data set [4] addresses T2, Lethal(3)malignant brain tumor-like protein 3. The data set can be described thus: Binding affinity to GFP-tagged full length L3MBTL3 (unknown origin) assessed as diffusion coefficient at 1 uM (reference value: 0.037549815 um2/s).
Data set [5] shares this target. Kind of data set: Inhibition of L3MBTL3 (unknown origin) using H4K20me2 peptide by Alpha-Screen methylated histone peptide competition assay.
Data set [6] can be described thus: Cytotoxicity in HEK293T/17 cells assessed as effect on cell viability up to 100 uM incubated for 24 hrs by CellTiter-Glo luminescent cell viability assay. It counts as toxicity, cell-based. To be noted: human, hek293t/17, 24 h.
The target in data set [7] is T1, Lethal(3)malignant brain tumor-like protein 3 (Homo sapiens). The data set can be described thus: Binding affinity to GFP-3MBT tagged L3MBTL3 (unknown origin) assessed as protein half life at 1 uM.
For data set [8], the target named is T2, Lethal(3)malignant brain tumor-like protein 3. Kind of data set: Binding affinity to L3MBTL3 (unknown origin) by ITC assay. (In general: ITC needs no label: the signal is the heat of the interaction.)
The target in data set [9] is T1, Lethal(3)malignant brain tumor-like protein 3 (Homo sapiens). The data set can be described thus: Binding affinity to GFP-tagged full length L3MBTL3 (unknown origin) expressed in HEK293 cells assessed as increase in protein mobility. It is filed as cell-based.
The target is the same in data set [10]. Kind of data set: Inhibition of GFP-tagged full length L3MBTL3 (unknown origin) expressed in HEK293 cells assessed as disruption of foci formation by immunofluorescence assay. It is filed as cell-based. Summed up: as §1
The target is the same in data set [11]. The data set can be described thus: Binding affinity to GFP-tagged full length L3MBTL3 (unknown origin) expressed in HEK293 cells assessed as co-localization with full length L3MBTL3. It is filed as cell-based.
For data set [12] the target is unchanged. The data set can be described thus: Binding affinity to flag-tagged full length L3MBTL3 (unknown origin) expressed in HEK293 cell lysates at 5 nmol by. It counts as subcellular.

Calls of active or inactive are those of the source. The rule behind the calls is not given here.

On to `O=C(c1ccc(C(=O)N2CCC(N3CCCCC3)CC2)cc1)N1CCC(N2CCCCC2)CC1`, for which the inhibition entry in data set [1] and in [3] was “inactive” in each case. Also, the Diffusion coefficient in data set [2] is 0.124 um2/s; in data set [4], 0.036 um2/s. For the same compound, the IC50 in data set [5] was greater than 10 µM. Besides, the Activity entry in data set [6] was “Non-Toxic”. In data set [7], the T1/2 worked out at 8.2 s. Besides, the Kd in data set [8] was greater than 150 µM.
On to `CCN1C(=O)\C(=C/C=C/C=C2/N(CCC(=O)OCOC(C)=O)c3ccc(C(=O)OCOC(C)=O)cc3C2(C)C)C(=O)N(CCC(=O)NCCCCCCNC(=O)c2ccc(Nc3cc(C(=O)N4CCC(N5CCCC5)CC4)ccc3C(=O)N3CCC(N4CCCC4)CC3)cc2)C1=O`, for which the result in [9] and in [11] was Active. In addition, the inhibition entry in data set [10] was “inactive”.
With `O=C(CCCC[C@@H]1SC[C@@H]2NC(=O)N[C@@H]21)NCCOCCOCCOCCOCCOCCOCCOCCOCCOCCOCCOCCNC(=O)c1ccc(Nc2cc(C(=O)N3CCC(N4CCCC4)CC3)ccc2C(=O)N2CCC(N3CCCC3)CC2)cc1`, the Kd in data set [8] amounted to 0.35 µM. In addition, in data set [12], the result was Active.

By IC50 is commonly meant the concentration needed to halve the response being measured. Low readings indicate greater potency, high ones weaker potency. In general, Kd refers to the constant that tells how readily two partners part at equilibrium. A low value points to tighter binding.
